Experimental findings from ChEMBL document CHEMBL1140960, “Synthesis of amide and urea derivatives of benzothiazole as Raf-1 inhibitor” (2008) are described below.

In one experiment the test system is SK-HEP1. In words: Antiproliferative activity against human SKHEP1 cells by SRB assay. Format: functional. The method, boiled down: (§1)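 Cells from exponential-phase cultures were trypsinized, counted and plated. Fixation used cold 10% TCA for 1 h at 4 °C, then water washes. Staining was 0.1% SRB in 1% acetic acid for at least 15 min, followed by 1% acetic acid rinses. Dye was solubilized in 10 mM unbuffered Tris base and absorbance read at 540 nm.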
Background: In SRB staining, fixed cells bind dye roughly in proportion to their protein.

The test system of the next experiment is NUGC-3. In words: Antiproliferative activity against human NUGC3 cells by SRB assay. Format: functional. In a few lines: as §1
The subject of another experiment is MDA-MB-231. As to the kind of experiment: Antiproliferative activity against human MDA-MB-231 cells by SRB assay. Format: functional. In a few lines: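 Trypsinized exponential-phase cells were plated at densities chosen for exponential growth over a 5-day assay. Cells were fixed with cold 10% TCA for 1 h at 4 °C, water-washed, stained at least 15 min with 0.1% SRB in 1% acetic acid, and rinsed with 1% acetic acid. Bound dye was solubilized in 10 mM unbuffered Tris base and OD read at 540 nm.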

For experiment [1], the target named is RAF proto-oncogene serine/threonine-protein kinase (Homo sapiens) (UniProt P04049). In words: Inhibition of Raf1 at 50 uM by liquid scintillation counting. The method, boiled down:
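Raf-1 and its substrate MEK were diluted together in buffer (20 mM MOPS pH 7.2, 25 mM β-glycerol phosphate, 5 mM EGTA, 1 mM orthovanadate, 1 mM DTT), with compound in 1% final DMSO. Reaction was started with [γ-33P]ATP (1000–3000 dpm/pmol) and run at 32 °C, usually 22 min. Samples went to phosphocellulose mats, were washed with 1% phosphoric acid and counted by scintillation; % inhibition is the mean of three experiments.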

What is called GI50 is the concentration giving 50% growth inhibition. Low values mean more potent growth inhibition, high ones less potent growth inhibition. One may read the inhibition as the relative decrease from the control value, in per cent. A high value points to a response far below the control.

In brackets after ≈: the same amount, converted by molar mass. Activity calls are given as the source filed them. The calls are words filed in the database; no cut-off is given here.

Chain of RAF proto-oncogene serine/threonine-protein kinase (Homo sapiens) (P04049 whole entry): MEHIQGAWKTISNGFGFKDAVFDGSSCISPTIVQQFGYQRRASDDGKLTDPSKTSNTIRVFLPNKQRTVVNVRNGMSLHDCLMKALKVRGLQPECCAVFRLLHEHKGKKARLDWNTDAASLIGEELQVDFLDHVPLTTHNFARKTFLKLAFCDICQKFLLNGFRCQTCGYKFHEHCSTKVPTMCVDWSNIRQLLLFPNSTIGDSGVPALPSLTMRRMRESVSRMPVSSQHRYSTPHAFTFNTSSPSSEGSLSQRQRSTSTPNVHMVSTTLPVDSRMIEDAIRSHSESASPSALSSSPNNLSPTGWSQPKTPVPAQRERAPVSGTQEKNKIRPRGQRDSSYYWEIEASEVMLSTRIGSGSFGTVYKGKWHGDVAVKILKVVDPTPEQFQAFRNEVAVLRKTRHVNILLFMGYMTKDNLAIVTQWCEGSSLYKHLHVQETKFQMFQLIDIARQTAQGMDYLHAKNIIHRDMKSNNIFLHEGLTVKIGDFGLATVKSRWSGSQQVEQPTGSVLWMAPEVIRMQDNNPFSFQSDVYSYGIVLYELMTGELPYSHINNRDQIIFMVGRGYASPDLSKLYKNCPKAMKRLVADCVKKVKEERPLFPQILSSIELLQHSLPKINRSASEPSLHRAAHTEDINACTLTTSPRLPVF

As for `Cc1ccc2nc(NC(=O)Nc3cccc([N+](=O)[O-])c3)sc2c1`, the 50% growth inhibitory concentration (GI50) with SK-HEP1, in the experiment on NUGC-3 and with MDA-MB-231 was greater than 10 µg/mL each time.

`O=C(Nc1ccccc1)Nc1nc2ccc(F)cc2s1`: the GI50 in the experiment on SK-HEP1, in the experiment on NUGC-3 and in the experiment on MDA-MB-231 was greater than 10 µg/mL in each case.

Take `O=C(Nc1cccc([N+](=O)[O-])c1)Nc1nc2ccc(Cl)cc2s1`: the GI50 was 2.21 µg/mL (≈ 6.34 µM) in the experiment with SK-HEP1, 1.03 µg/mL (≈ 2.95 µM) with NUGC-3 and 0.82 µg/mL (≈ 2.35 µM) in the experiment with MDA-MB-231. Besides, the outcome in experiment [1] was inactive.

On to `COc1ccc(C(=O)Nc2nc3cc(C)cc(C)c3s2)cc1`, for which the 50% growth inhibitory concentration (GI50) is greater than 10 µg/mL with SK-HEP1, greater than 10 µg/mL in the experiment with NUGC-3 and 1.03 µg/mL (≈ 3.3 µM) in the experiment on MDA-MB-231.

As for `COc1ccc(C(=O)Nc2nc3c(OC)cccc3s2)cc1`, the GI50 was 2.11 µg/mL (≈ 6.71 µM) in the experiment with SK-HEP1, 3.46 µg/mL (≈ 11 µM) with NUGC-3 and 1.25 µg/mL (≈ 3.98 µM) in the experiment on MDA-MB-231. The same compound had an inhibition in experiment [1] of 7.8%.

Regarding `COc1ccc(NC(=O)Nc2nc3ccc(F)cc3s2)cc1`, the GI50 in the experiment with SK-HEP1, with NUGC-3 and in the experiment with MDA-MB-231 was greater than 10 µg/mL in each case.

As to `Cc1ccc(C(=O)Nc2nc3cc(C)cc(C)c3s2)cc1`, the GI50 in the experiment with SK-HEP1 was 2.17 µg/mL (≈ 7.32 µM); in the experiment on NUGC-3 it was 2.37 µg/mL (≈ 8 µM); with MDA-MB-231, 0.44 µg/mL (≈ 1.48 µM).

On to `Cc1ccccc1NC(=O)Nc1nc2ccc(F)cc2s1`, for which the GI50 in the experiment with SK-HEP1, in the experiment with NUGC-3 and with MDA-MB-231 was greater than 10 µg/mL each time.

For the compound `COc1cccc2sc(NC(=O)c3ccc(C)cc3)nc12`, the GI50 in the experiment on SK-HEP1 was 2.01 µg/mL (≈ 6.74 µM); in the experiment on NUGC-3, greater than 10 µg/mL; in the experiment with MDA-MB-231, 0.86 µg/mL (≈ 2.88 µM). The inhibition in experiment [1] came out at 37%.

With `COc1ccc(C(=O)Nc2nc3cc(OC)ccc3s2)cc1`, the GI50 in the experiment with SK-HEP1, in the experiment with NUGC-3 and with MDA-MB-231 was greater than 10 µg/mL each time.

For the compound `Cc1cc(C)c2sc(NC(=O)c3ccc(C(F)(F)F)cc3)nc2c1`, the 50% growth inhibitory concentration (GI50) worked out at 1.36 µg/mL (≈ 3.88 µM) in the experiment with SK-HEP1, 1.4 µg/mL (≈ 4 µM) in the experiment on NUGC-3 and 0.45 µg/mL (≈ 1.28 µM) with MDA-MB-231. For the same compound, in experiment [1], the result was inactive.

Turning to `COc1cccc2sc(NC(=O)c3ccc([N+](=O)[O-])cc3)nc12`, the GI50 with SK-HEP1, with NUGC-3 and with MDA-MB-231 was greater than 10 µg/mL in each case.

Regarding `COc1cccc2c1C(=O)c1c(O)c3c(c(O)c1C2=O)C[C@@](O)(C(=O)CO)C[C@@H]3O[C@H]1C[C@H](N)[C@H](O)[C@H](C)O1` [DOXORUBICIN], the GI50 was determined as 0.07 µg/mL (≈ 0.129 µM) in the experiment with SK-HEP1, 0.11 µg/mL (≈ 0.202 µM) in the experiment with NUGC-3 and 0.39 µg/mL (≈ 0.718 µM) in the experiment on MDA-MB-231.

On to `O=C(Nc1nc2ccc(F)cc2s1)Nc1ccccc1F`, for which the GI50 with SK-HEP1, with NUGC-3 and in the experiment on MDA-MB-231 was greater than 10 µg/mL each time.

On to `COc1cccc2sc(NC(=O)c3ccc(C(F)(F)F)cc3)nc12`, for which the GI50 with SK-HEP1, with NUGC-3 and in the experiment on MDA-MB-231 was greater than 10 µg/mL each time.

As to `COc1cccc2sc(NC(=O)c3ccc(C#N)cc3)nc12`, the GI50 in the experiment with SK-HEP1, with NUGC-3 and in the experiment with MDA-MB-231 was greater than 10 µg/mL each time.

As for `COc1ccc2nc(NC(=O)c3ccc(C)cc3)sc2c1`, the GI50 in the experiment with SK-HEP1, in the experiment with NUGC-3 and in the experiment on MDA-MB-231 was greater than 10 µg/mL throughout.

On to `O=C(Nc1cccc([N+](=O)[O-])c1)Nc1nc2ccc(F)cc2s1`, for which the GI50 in the experiment on SK-HEP1 turned out to be 1.96 µg/mL (≈ 5.9 µM); in the experiment on NUGC-3 it was 0.83 µg/mL (≈ 2.5 µM); in the experiment with MDA-MB-231 it was 0.89 µg/mL (≈ 2.68 µM). The compound further returned an inhibition in experiment [1] of 7.9%.

Consider `Cc1cc(C)c2sc(NC(=O)c3ccc([N+](=O)[O-])cc3)nc2c1`, for which the GI50 with SK-HEP1 came to 1.74 µg/mL (≈ 5.32 µM); in the experiment on NUGC-3, 1.32 µg/mL (≈ 4.03 µM); in the experiment with MDA-MB-231, 0.29 µg/mL (≈ 0.886 µM). In addition, the result in experiment [1] was inactive.

As for `COc1ccc2sc(NC(=O)c3ccc([N+](=O)[O-])cc3)nc2c1`, the GI50 in the experiment on SK-HEP1, in the experiment with NUGC-3 and in the experiment with MDA-MB-231 was greater than 10 µg/mL in each case.

Consider `COc1ccc2sc(NC(=O)c3ccc(C(F)(F)F)cc3)nc2c1`, for which the GI50 in the experiment with SK-HEP1, with NUGC-3 and in the experiment on MDA-MB-231 was greater than 10 µg/mL each time.

As to `O=C(Nc1nc2ccc(C(F)(F)F)cc2s1)c1ccc([N+](=O)[O-])cc1`, the GI50 in the experiment with SK-HEP1, in the experiment on NUGC-3 and with MDA-MB-231 was greater than 10 µg/mL in each case.

Consider `COc1ccc2sc(NC(=O)c3ccc(C#N)cc3)nc2c1`, for which the GI50 in the experiment on SK-HEP1, with NUGC-3 and with MDA-MB-231 was greater than 10 µg/mL throughout.

For `O=C(Nc1nc2ccc([N+](=O)[O-])cc2s1)c1ccc(C(F)(F)F)cc1`, the GI50 in the experiment with SK-HEP1 worked out at 2.1 µg/mL (≈ 5.72 µM); in the experiment with NUGC-3 it was 1.65 µg/mL (≈ 4.49 µM); in the experiment with MDA-MB-231, 1.89 µg/mL (≈ 5.15 µM).

For `COc1ccc2sc(NC(=O)c3ccc(C)cc3)nc2c1`, the GI50 in the experiment on SK-HEP1, in the experiment with NUGC-3 and in the experiment on MDA-MB-231 was greater than 10 µg/mL each time.

Consider `Cc1cc2nc(NC(=O)Nc3ccccc3C)sc2cc1C`, for which the GI50 in the experiment on SK-HEP1 came out at 0.18 µg/mL (≈ 0.578 µM); with NUGC-3, 0.18 µg/mL (≈ 0.578 µM); in the experiment with MDA-MB-231, 0.1 µg/mL (≈ 0.321 µM). In addition, the inhibition in experiment [1] worked out at 14.9%.

As to `Cc1cc(C)c2sc(NC(=O)c3ccc(C#N)cc3)nc2c1`, the 50% growth inhibitory concentration (GI50) in the experiment on SK-HEP1 was 1.18 µg/mL (≈ 3.84 µM); in the experiment with NUGC-3 it was 0.62 µg/mL (≈ 2.02 µM); in the experiment on MDA-MB-231, 0.48 µg/mL (≈ 1.56 µM). The outcome in experiment [1] was inactive.
